Published values pooled from the literature.
Each line is one published result; the experiments were not run side by side.
Target: Megakaryocyte-associated tyrosine-protein kinase (MATK, Homo sapiens, UniProt P42679)
Residues used in one study (P42679 1-507): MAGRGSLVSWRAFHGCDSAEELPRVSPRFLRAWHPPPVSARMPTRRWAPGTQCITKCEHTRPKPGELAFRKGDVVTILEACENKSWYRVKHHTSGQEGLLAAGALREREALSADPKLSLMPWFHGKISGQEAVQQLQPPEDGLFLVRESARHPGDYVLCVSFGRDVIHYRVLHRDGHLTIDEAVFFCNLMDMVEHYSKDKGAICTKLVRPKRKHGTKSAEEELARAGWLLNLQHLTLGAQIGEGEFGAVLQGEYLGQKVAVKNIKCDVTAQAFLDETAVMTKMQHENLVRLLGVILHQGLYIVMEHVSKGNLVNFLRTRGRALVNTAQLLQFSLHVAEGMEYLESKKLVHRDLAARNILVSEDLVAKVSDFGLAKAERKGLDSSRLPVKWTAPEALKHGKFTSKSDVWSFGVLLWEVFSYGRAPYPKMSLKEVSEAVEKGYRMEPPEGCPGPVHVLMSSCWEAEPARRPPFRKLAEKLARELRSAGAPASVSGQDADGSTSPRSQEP

Compound | test | conditions | endpoint | value
Cn1cc(-c2cc(F)cc(N3CCn4c(cc5c4CCCC5)C3=O)c2CO)cc(Nc2ccc(N3CCN(C4COC4)CC3)cn2)c1=O | enzyme activity, inhibitor | 0.1 µM | inhibition | 9%
Nc1ncc(-c2nc(N3CCOCC3)nc(N3CCOCC3)n2)c(C(F)F)n1 | binding, competition with immobilised ligand | 10 µM | remaining binding | 100%
COc1ncccc1-c1cnn2ccc(N3CCN(C(=O)OC(C)C)CC3)nc12 | binding, competition with immobilised ligand | 1 µM | remaining binding | 46%
Cc1nn(C)cc1-c1nc2c(N3CCN(Cc4ccc(Cl)cc4)CC3)c(Cl)cnc2[nH]1 | binding, competition with immobilised ligand | 1 µM | remaining binding | 82%
CC(C)(C)c1cc(C=C(C#N)C#N)cc(Br)c1O | enzyme activity, inhibitor | 0.5 µM | remaining activity | 102%
COc1cc(Nc2ncc(F)c(Nc3ccc4c(n3)NC(=O)C(C)(C)O4)n2)cc(OC)c1OC | binding, competition with immobilised ligand | 10 µM | inhibition | 70%
O=c1[nH]c2ccccc2n1C1CCN(Cc2ccc(-c3[nH]c4cc5ncnc5cc4nc3-c3ccccc3)cc2)CC1 | cell-free assay | 0.5 µM | remaining signal | 102%
Cn1cc(-c2cccc(N3CCc4c(sc5c4CC(C)(C)C5)C3=O)c2CO)cc(Nc2ccncn2)c1=O | enzyme activity, inhibitor | 1 µM | inhibition | 4%
Cn1cncc1[C@](O)(COc1ccc(C#N)cc1-c1ccc(OC(F)(F)F)cc1)c1ccc(C#N)cc1 | cell-free assay, competition with immobilised ligand | 1 µM | remaining binding | 98%
